Test results: ChEMBL document CHEMBL1806443, “Novel imidazo[4,5-b]pyridine and triaza-benzo[c]fluorene derivatives: synthesis, antiproliferative activity and DNA binding studies” (Eur J Med Chem, 2011)
Activity calls are given as the source filed them. The calls are words filed in the database; no cut-off is given here.

What was measured:
[1] = tested on: SW-620; test: Cell cycle arrest in human SW620 cells assessed as accumulation at subG1 phase at 5 uM after 48 hrs by propidium iodide staining based flow cytometeric analysis (reference value: 29.1 +/- 1.1%); assay type: functional
How it was run: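 Cells seeded at 3 × 10^4 per well and treated 24 h later with 1, 5 or 10 µM for 24 and 48 h. Adherent and floating cells were pooled, washed in PBS and fixed in 70% ethanol. They were then stained with propidium iodide 10 µg/mL plus RNase A 0.2 µg/mL. Flow cytometry counted 10000 events; each point was run in triplicate; significance was taken at p < 0.05.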

[2] = tested on: SW-620; test: Cell cycle arrest in human SW620 cells assessed as accumulation at subG1 phase at 1 uM after 24 hrs by propidium iodide staining based flow cytometeric analysis (reference value: 18 +/- 1%); assay type: functional
[3] = tested on: MIA PaCa-2; test: Cell cycle arrest in human MIAPaCa2 cells assessed as accumulation at G2/M phase at 1 uM after 24 hrs by propidium iodide staining based flow cytometeric analysis (reference value: 19.5 +/- 3.9%); assay type: functional
[4] = tested on: MIA PaCa-2; test: Cell cycle arrest in human MIAPaCa2 cells assessed as accumulation at S phase at 10 uM after 48 hrs by propidium iodide staining based flow cytometeric analysis (reference value: 20.5 +/- 0.2%); assay type: functional
[5] = tested on: MIA PaCa-2; test: Cell cycle arrest in human MIAPaCa2 cells assessed as accumulation at S phase at 5 uM after 48 hrs by propidium iodide staining based flow cytometeric analysis (reference value: 20.5 +/- 0.2%); assay type: functional
[6] = tested on: SW-620; test: Cell cycle arrest in human SW620 cells assessed as accumulation at G2/M phase at 10 uM after 48 hrs by propidium iodide staining based flow cytometeric analysis (reference value: 16.1 +/- 0.9%); assay type: functional
[7] = tested on: SW-620; test: Cell cycle arrest in human SW620 cells assessed as accumulation at G2/M phase at 5 uM after 48 hrs by propidium iodide staining based flow cytometeric analysis (reference value: 16.1 +/- 0.9%); assay type: functional
[8] = tested on: SW-620; test: Cell cycle arrest in human SW620 cells assessed as accumulation at G2/M phase at 1 uM after 48 hrs by propidium iodide staining based flow cytometeric analysis (reference value: 16.1 +/- 0.9%); assay type: functional
[9] = tested on: SW-620; test: Cell cycle arrest in human SW620 cells assessed as accumulation at G2/M phase at 10 uM after 24 hrs by propidium iodide staining based flow cytometeric analysis (reference value: 22.3 +/- 2.9%); assay type: functional
[10] = tested on: SW-620; test: Cell cycle arrest in human SW620 cells assessed as accumulation at S phase at 5 uM after 48 hrs by propidium iodide staining based flow cytometeric analysis (reference value: 31.9 +/- 1%); assay type: functional
[11] = tested on: SW-620; test: Cell cycle arrest in human SW620 cells assessed as accumulation at S phase at 1 uM after 24 hrs by propidium iodide staining based flow cytometeric analysis (reference value: 48.4 +/- 1.4%); assay type: functional
[12] = tested on: SW-620; test: Cell cycle arrest in human SW620 cells assessed as accumulation at G1 phase at 5 uM after 48 hrs by propidium iodide staining based flow cytometeric analysis (reference value: 52.7 +/- 0.9%); assay type: functional
[13] = tested on: SW-620; test: Cell cycle arrest in human SW620 cells assessed as accumulation at G1 phase at 1 uM after 48 hrs by propidium iodide staining based flow cytometeric analysis (reference value: 52.7 +/- 0.9%); assay type: functional
[14] = tested on: MIA PaCa-2; test: Cell cycle arrest in human MIAPaCa2 cells assessed as accumulation at G1 phase at 10 uM after 24 hrs by propidium iodide staining based flow cytometeric analysis (reference value: 51.2 +/- 2.7%); assay type: functional
[15] = tested on: MIA PaCa-2; test: Cell cycle arrest in human MIAPaCa2 cells assessed as accumulation at subG1 phase at 10 uM after 48 hrs by propidium iodide staining based flow cytometeric analysis (reference value: 46.8 +/- 0.7%); assay type: functional
[16] = tested on: MCF7; test: Antiproliferative activity against human MCF7 cells after 72 hrs by MTT assay; assay type: functional, cell-based; details: Homo sapiens, MCF7, 72 h
How it was run: (§1)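 Monolayer cells in DMEM with 10% FBS, 2 mM L-glutamine, penicillin and streptomycin at 37 °C, 5% CO2. Seeded at 3000-6000 cells/well by doubling time on day 0. Five 10-fold dilutions (0.01–100 µM) were added and incubated 72 h. MTT read-out, converted to percentage growth. IC50 by linear regression between bracketing concentrations. Quadruplicate points, three independent experiments, ANOVA/Tukey p<0.05.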

[17] = tested on: HeLa; test: Antiproliferative activity against human HeLa cells after 72 hrs by MTT assay; assay type: functional, cell-based; details: Homo sapiens, HeLa, 72 h; how it was run: as §1
[18] = tested on: HeLa; test: Antiproliferative activity against human HeLa cells at 0.1 to 10 uM after 72 hrs by MTT assay; assay type: functional, cell-based; how it was run: as §1
[19] = tested on: WI-38; test: Cytostatic activity against human WI38 cells at 1 to 10 uM after 72 hrs by MTT assay; assay type: ADME, cell-based; details: wi-38, 72 h
How it was run: (§2)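 Monolayers in DMEM with 10% FBS, 2 mM L-glutamine, penicillin and streptomycin (37 °C, 5% CO2) were seeded at 3000–6000 cells/well on day 0. Five 10-fold dilutions (0.01–100 µM) were added, followed by 72-h incubation and MTT read-out. Absorbances were converted to percentage growth by the NIH formulae. Each point was run in quadruplicate in three experiments; ANOVA with Tukey test.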

[20] = tested on: HEp-2; test: Cytostatic activity against human Hep2 cells at 1 to 10 uM after 72 hrs by MTT assay; assay type: functional, cell-based; how it was run: as §2
[21] = tested on: HeLa; test: Cytostatic activity against human HeLa cells at 1 to 10 uM after 72 hrs by MTT assay; assay type: functional, cell-based; how it was run: as §2
[22] = tested on: Nucleic Acid; test: Binding affinity to calf thymus DNA assessed as change in melting temperature at compound to polynucleotide ratio of 0.5 by UV-VIS spectroscopic analysis; assay type: nucleic-acid assay; details: Bos taurus
How it was run: (§3)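 ct-DNA alone or with compound at set r = [compound]/[polynucleotide], in cacodylate buffer pH 7.0, I = 0.05 mol dm^-3. Absorbance at 260 nm followed against temperature, ligand absorbance subtracted, curves normalized. Tm is the transition midpoint, from the first-derivative maximum or by tangent method. ΔTm = Tm(complex) − Tm(free DNA), mean of ≥2 runs, error ±0.5 °C.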

[23] = tested on: Nucleic Acid; test: Binding affinity to calf thymus DNA assessed as change in melting temperature at compound to polynucleotide ratio of 0.3 by UV-VIS spectroscopic analysis; assay type: nucleic-acid assay; details: Bos taurus; how it was run: as §3
[24] = tested on: Nucleic Acid; test: Binding affinity to calf thymus DNA assessed as change in melting temperature at compound to polynucleotide ratio of 0.1 by UV-VIS spectroscopic analysis; assay type: nucleic-acid assay; details: Bos taurus; how it was run: as §3
[25] = tested on: Nucleic Acid; test: Binding affinity to calf thymus DNA assessed as fluorescence quenching at compound to DNA ratio of < 0.1 by fluorimetric titrations; assay type: nucleic-acid assay; details: Bos taurus
How it was run: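 Fluorimetric titration: portions of ct-DNA (sonicated, filtered, concentration as phosphate) added to compound in cacodylate buffer pH 7.0, I = 0.05 mol dm^-3. Emission 350–600 nm, sample absorbance <0.05 at excitation, mostly DNA excess (r < 0.1). Ks and n = [bound compound]/[DNA phosphate] by non-linear least-squares Scatchard fitting.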

[26] = tested on: SW-620; test: Induction of apoptosis in human SW620 cells assessed as morphological changes after 24 to 48 hrs by microscopic analysis; assay type: functional, cell-based
How it was run: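 Cells were seeded at 3 × 10^4 per well and exposed 24 h later to 1, 5 or 10 µM for 24 and 48 h. Apoptotic morphology (cell shrinkage, chromatin condensation) was scored by inverted light microscopy at 200× magnification.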

IC50 [16]: 6.54 µM
IC50 [17]: 0.41 µM
ΔTm [22]: 8.4 °C
ΔTm [23]: 6.4 °C
ΔTm [24]: 2.7 °C
Activity [25]: Active
SMILES: Cl.c1cnc2nc3ccc4ccc(C5=NCCN5)cc4n3c2c1
Activity [1]: 47.6%
Activity [2]: 14.3%
Activity [3]: 21.3%
Activity [4]: 56.9%
Activity [5]: 36.8%
Activity [6]: 18.2%
Activity [7]: 1.5%
Activity [8]: 19.4%
Activity [9]: 19.2%
Activity [10]: 7.5%
Activity [11]: 27.2%
Activity [12]: 90.9%
Activity [13]: 35.1%
Activity [14]: 52.4%
Activity [15]: 39.3%
Activity [18]: Active
Activity [19]: Toxic
Activity [20]: Active
Activity [21]: Active
Activity [26]: Dose-dependent effect
